Data set [1] deals with Influenza A virus. The data set is described as follows: Antiviral activity against Influenza A virus A/Puerto Rico/8/34 infected in BALB/c mouse assessed as body weight loss at 3 mg/kg bid treated after 48 hrs of infection for 10 days. The settings on record: A/Puerto Rico/8/1934(H1N1). It counts as functional. The procedure, abridged:
(§1)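 Male BALB/c mice, 8 per study, inoculated intranasally with mouse-adapted A/PR/8/34 at 5e3 TCID50/mouse. Twice-daily treatment began 48 h after infection. Survival and body weight were followed.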

Data set [2] is described as follows: Antiviral activity against Influenza A virus A/Viet Nam/1203/2004(H5N1) infected in MDCK cells assessed as cell protection after 3 days by cytopathic effect assay. The data set is classed as functional, cell-based. The settings on record: 72 h. The essentials:
(§2)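 MDCK cells incubated with test compound and influenza A virus for 72 h (3-day CPE format). Cell viability read by an ATP end point. EC50 is the concentration giving 50% cell protection; mean of N = 3 or greater.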

The test system of data set [3] is Influenza A virus. The experiment in a line: Antiviral activity against Influenza A virus A/Puerto Rico/8/34 infected in BALB/c mouse assessed as body weight loss at 30 mg/kg bid treated after 48 hrs of infection for 10 days. It counts as functional. The note with it: A/Puerto Rico/8/1934(H1N1). The essentials: as §1
Data set [4] has as its target Glycogen synthase kinase-3 beta (Homo sapiens, UniProt P49841). The experiment in a line: Inhibition of GSK3beta (unknown origin).
Data set [5] deals with Influenza A virus. The experiment in a line: Antiviral activity against Influenza A virus A/Puerto Rico/8/34 infected in BALB/c mouse assessed as mouse survival at 1 to 10 mg/kg bid treated after 48 hrs of infection for 10 days. The settings on record: dose mg/kg 1-10. The data set is classed as functional, A/Puerto Rico/8/1934(H1N1). The procedure, abridged: as §1
The nature of data set [6]: Cmax in rat at 3 mg/kg, po. The data set is classed as ADME, organism-based. Details: dose 3 mg/kg, route oral; call rule not given here. The note with it: in vivo.
A short description of data set [7]: Antiviral activity against Influenza A virus A/Georgia/20/2006 infected in MDCK cells assessed as cell protection after 3 days by cytopathic effect assay. The note with it: 72 h. The data set is classed as functional, cell-based, Influenza A virus (A/Georgia/20/2006(H1N1)). The procedure, abridged:
as §2

Data set [8] is described as follows: Inhibition of CYP450 (unknown origin) at > 30 uM. The data set is classed as ADME. The note with it: human.
Data set [9] relates to Influenza A virus. The data set is described as follows: Antiviral activity against Influenza A virus A/Puerto Rico/8/34 infected in MDCK cells assessed as cell protection after 3 days by cytopathic effect assay. It counts as functional, organism-based. The settings on record: A/Puerto Rico/8/1934(H1N1), 72 h. The essentials: as §2
In data set [10] the target is Adenosine receptor A2a (Homo sapiens) (UniProt P29274). The data set is described as follows: Inhibition of human adenosine A2A receptor at 10 uM relative to control. The procedure, abridged: (§3)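 Competitive binding panel of 68 receptors, ion channels and other targets, run at 10 μM compound; percent inhibition reported.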
A short description of data set [11]: Half life in rat at 3 mg/kg, iv. It counts as ADME, organism-based. The arrangement: dose 3 mg/kg, route intravenous. The note with it: in vivo.
The nature of data set [12]: Antiviral activity against Influenza A virus A/New York/18/2009 infected in MDCK cells assessed as cell protection after 3 days by cytopathic effect assay. The settings on record: 72 h. It counts as functional, cell-based, Influenza A virus (A/New York/18/2009(H1N1)). The procedure, abridged: as §2
(Damage to the host cells serves as the signal in cytopathic effect assays.)

Data set [13] is described as follows: AUC in mouse at 30 mg/kg. The data set is classed as ADME, organism-based. The arrangement: dose 30 mg/kg. The note with it: plasma.
For data set [14], the target named is T1, Adenosine receptor A1 (Homo sapiens) (UniProt P30542).
T1 sequence (whole entry): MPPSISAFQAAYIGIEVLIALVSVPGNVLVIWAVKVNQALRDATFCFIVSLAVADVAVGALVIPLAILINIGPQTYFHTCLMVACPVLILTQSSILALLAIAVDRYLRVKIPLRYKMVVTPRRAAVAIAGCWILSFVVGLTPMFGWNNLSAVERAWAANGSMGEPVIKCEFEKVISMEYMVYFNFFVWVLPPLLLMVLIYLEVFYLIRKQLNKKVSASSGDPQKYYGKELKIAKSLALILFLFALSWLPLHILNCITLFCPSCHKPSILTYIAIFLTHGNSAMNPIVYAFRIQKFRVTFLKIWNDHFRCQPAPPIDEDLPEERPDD
The data set is described as follows: Inhibition of human adenosine A1 receptor at 10 uM relative to control. The procedure, abridged:
as §3

The test system of data set [15] is Influenza A virus. The data set is described as follows: Antiviral activity against Influenza A virus A/Puerto Rico/8/34 infected in BALB/c mouse assessed as body weight loss at 1 mg/kg bid treated after 48 hrs of infection for 10 days. It counts as functional. The settings on record: A/Puerto Rico/8/1934(H1N1). The procedure, abridged: as §1
The test system of data set [16] is Influenza A virus. The data set is described as follows: Antiviral activity against Influenza A virus A/Puerto Rico/8/34 infected in BALB/c mouse assessed as body weight loss at 10 mg/kg bid treated after 48 hrs of infection for 10 days. The data set is classed as functional. The note with it: A/Puerto Rico/8/1934(H1N1). The essentials: as §1
Data set [17] in a line: Clearance in rat at 3 mg/kg, iv. The data set is classed as ADME, organism-based. The arrangement: dose 3 mg/kg, route intravenous. The note with it: in vivo.
A short description of data set [18]: Antiviral activity against Influenza A virus A/Mexico/4108/2009 infected in MDCK cells assessed as cell protection after 3 days by cytopathic effect assay. The data set is classed as functional, cell-based, Influenza A virus (A/Mexico/4108/2009(H1N1)). The note with it: 72 h. The essentials: as §2
A short description of data set [19]: AUC in rat at 3 mg/kg, po. The data set is classed as ADME, organism-based. Details: dose 3 mg/kg, route oral. The note with it: plasma.
Data set [20] deals with Voltage-gated inwardly rectifying potassium channel KCNH2 (Homo sapiens, UniProt Q12809). The experiment in a line: Inhibition of human ERG at > 30 uM relative to control. The procedure, abridged:
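hERG tested by manual patch clamp.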

Data set [21] is described as follows: Antiviral activity against Influenza A virus A/California/07/2009 infected in MDCK cells assessed as cell protection after 3 days by cytopathic effect assay. It counts as functional, cell-based, Influenza A virus (A/California/07/2009(H1N1)). The note with it: 72 h. The essentials: as §2
A short description of data set [22]: Antiviral activity against Influenza A virus A/Texas/48/2009 infected in MDCK cells assessed as cell protection after 3 days by cytopathic effect assay. The data set is classed as functional, cell-based, Influenza A virus (A/Texas/48/2009(H1N1)). The note with it: 72 h. The procedure, abridged: as §2
Data set [23] in a line: Oral bioavailability in rat at 3 mg/kg. It counts as ADME, organism-based. The note with it: in vivo.
Data set [24] can be described thus: Cmax in mouse at 30 mg/kg. The data set is classed as ADME, organism-based. Details: dose 30 mg/kg. The note with it: in vivo.

Each structure is given as a SMILES string. pEC50, pKi: −log10 of the molar value.

Sequence of Glycogen synthase kinase-3 beta (P49841 whole entry): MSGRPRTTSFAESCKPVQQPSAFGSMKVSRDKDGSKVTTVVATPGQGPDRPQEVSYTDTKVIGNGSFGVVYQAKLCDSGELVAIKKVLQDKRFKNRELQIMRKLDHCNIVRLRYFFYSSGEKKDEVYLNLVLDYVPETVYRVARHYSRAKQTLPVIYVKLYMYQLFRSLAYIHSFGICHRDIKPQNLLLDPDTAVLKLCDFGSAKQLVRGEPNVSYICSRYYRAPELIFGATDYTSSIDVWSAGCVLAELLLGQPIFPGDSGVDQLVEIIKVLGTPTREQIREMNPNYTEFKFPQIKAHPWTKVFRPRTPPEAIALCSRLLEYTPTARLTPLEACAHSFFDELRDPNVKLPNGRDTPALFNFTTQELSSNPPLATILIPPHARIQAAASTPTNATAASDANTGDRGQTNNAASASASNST
Sequence of Voltage-gated inwardly rectifying potassium channel KCNH2 (Q12809 whole entry): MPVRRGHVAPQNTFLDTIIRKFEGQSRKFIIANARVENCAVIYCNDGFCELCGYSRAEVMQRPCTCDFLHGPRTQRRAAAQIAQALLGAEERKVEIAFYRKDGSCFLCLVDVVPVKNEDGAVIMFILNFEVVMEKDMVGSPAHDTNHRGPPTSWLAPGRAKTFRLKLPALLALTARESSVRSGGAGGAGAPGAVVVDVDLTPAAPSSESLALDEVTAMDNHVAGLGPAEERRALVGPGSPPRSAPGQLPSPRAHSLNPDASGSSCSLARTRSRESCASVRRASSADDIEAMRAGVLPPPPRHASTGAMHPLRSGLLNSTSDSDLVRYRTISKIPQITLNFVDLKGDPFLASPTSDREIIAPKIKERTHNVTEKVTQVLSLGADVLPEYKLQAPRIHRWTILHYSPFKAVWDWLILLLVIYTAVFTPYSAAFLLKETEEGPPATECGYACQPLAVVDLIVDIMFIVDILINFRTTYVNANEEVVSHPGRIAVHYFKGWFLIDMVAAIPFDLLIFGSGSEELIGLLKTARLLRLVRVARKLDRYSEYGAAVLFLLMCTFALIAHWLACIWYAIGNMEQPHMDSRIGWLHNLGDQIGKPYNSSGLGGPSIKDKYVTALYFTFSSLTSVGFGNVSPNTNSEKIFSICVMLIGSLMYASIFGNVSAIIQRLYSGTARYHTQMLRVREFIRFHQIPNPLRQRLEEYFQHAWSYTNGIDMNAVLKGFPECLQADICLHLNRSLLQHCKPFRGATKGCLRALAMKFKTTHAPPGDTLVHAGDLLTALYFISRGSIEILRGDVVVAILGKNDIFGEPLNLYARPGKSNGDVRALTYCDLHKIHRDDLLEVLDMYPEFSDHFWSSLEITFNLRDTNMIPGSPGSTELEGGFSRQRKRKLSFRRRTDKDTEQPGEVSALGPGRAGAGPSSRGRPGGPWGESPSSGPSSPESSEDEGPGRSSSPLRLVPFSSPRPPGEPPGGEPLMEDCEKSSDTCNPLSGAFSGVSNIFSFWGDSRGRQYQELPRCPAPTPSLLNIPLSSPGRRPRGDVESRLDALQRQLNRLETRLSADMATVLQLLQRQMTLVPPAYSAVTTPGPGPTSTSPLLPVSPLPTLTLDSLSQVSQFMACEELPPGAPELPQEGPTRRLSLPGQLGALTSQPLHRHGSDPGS
Sequence of Adenosine receptor A2a (Homo sapiens) (P29274 whole entry): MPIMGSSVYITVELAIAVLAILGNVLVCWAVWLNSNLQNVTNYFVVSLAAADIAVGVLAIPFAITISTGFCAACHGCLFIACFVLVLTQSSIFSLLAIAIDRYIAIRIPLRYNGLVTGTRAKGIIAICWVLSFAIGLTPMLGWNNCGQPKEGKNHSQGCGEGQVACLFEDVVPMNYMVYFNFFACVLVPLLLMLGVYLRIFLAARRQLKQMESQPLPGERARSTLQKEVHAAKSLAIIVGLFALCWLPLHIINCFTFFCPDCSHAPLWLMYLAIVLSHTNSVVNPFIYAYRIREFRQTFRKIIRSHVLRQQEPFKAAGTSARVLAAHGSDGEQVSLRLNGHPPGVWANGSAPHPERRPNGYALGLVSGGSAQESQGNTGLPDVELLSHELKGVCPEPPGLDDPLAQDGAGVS

Usually inhibition in vivo stands for the drop in the measured response relative to a control, in per cent. For orientation: pEC50 means the negative decadic logarithm of the EC50, by convention in mol/L. One may read the pKi as the Ki on a negative log10 scale, so that one unit is a factor of ten. A low value points to a high Ki. One may read the Cmax as the peak of the concentration-time curve. One may read the inhibition as the share of the control response that was lost under treatment. A higher inhibition goes with a strong effect. Broadly, the half-life is the time in which the quantity being followed falls by half. Lower therefore signals rapid decline. One may read the AUC as the area under the concentration-time curve, a measure of exposure. A lower AUC goes with less exposure. The clearance is the volume of plasma or blood freed of the substance per unit of time. In general, bioavailability refers to the share of a dose that reaches the circulation, judged against a reference dose that is usually intravenous. A higher bioavailability goes with good availability. Regarding `O=C(O)[C@H]1C2CCC(CC2)[C@@H]1Nc1nc(-c2c[nH]c3ncc(F)cc23)ncc1F` [PIMODIVIR], the inhibition in vivo at 3 mg/kg in the data set with Influenza A virus [1] is 10.9%. The negative-log EC50 (pEC50) in [2] was greater than 9.82; in [7], 8.59; in the data set on Influenza A virus [9] it was 9.49; in data set [12], 9.23; in [18] it was 8.57; in [21] it was 8.74. The pEC50 in data set [22] was 8.55. Also, the inhibition in vivo at 30 mg/kg in the data set on Influenza A virus [3] is 30%. In data set [4], the pKi is 5.80. Also, the Survival in the data set with Influenza A virus [5] was found to be 100%. For the same compound, the figures for the Cmax in data set [6] and in data set [24] were 80 ng/mL and 18000 ng/mL, respectively. For the same compound, the “inhibition (INH)” value in [8] and in data set [20] was “Not Active” in each case. Also, the inhibition in data set [10] was 62%; in data set [14], 96%. The compound further had a half-life in data set [11] of 3.5 h. Further, the figures for the AUC in [13] and in data set [19] were 22000 ng·h/mL and 500 ng·h/mL, respectively. The inhibition in vivo at 1 mg/kg in the data set on Influenza A virus [15] stood at 22.5%. The inhibition in vivo at 10 mg/kg with Influenza A virus [16] was found to be 7.1%. For the same compound, in [17], the clearance was 26 mL/min/kg. In data set [23], the bioavailability was determined as 26%.

`NC12CC3CC(CC(C3)C1)C2` [AMANTADINE]: the pEC50 (in [7]; in the data set with Influenza A virus [9]; in [12]; in data set [18]; in [21]; in data set [22]) was less than 5.00 each time.

These data come from ChEMBL document CHEMBL3352362, “Discovery of a novel, first-in-class, orally bioavailable azaindole inhibitor (VX-787) of influenza PB2” (J Med Chem, 2014).
